# Measured values as given in article PMC3076219 (European journal of immunology, 2009).
# How the values were obtained:
# [1] = tested on: neutrophils; test: Calcium mobilization of neutrophils; format: cell-based, human
# [2] = tested on: monocytes; test: Migration of monocytes, 24-well Transwell; format: cell-based, human; settings: LL-37 5 µM, CXCL1 50 nM, WKYMVm 5 µM, ATP 50 µM, BzATP 50 µM; 90 min, 37°C; Fig. 7F
# Outline: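 CFSE-labelled monocytes or THP-1 cells (5 µM, 5 min RT) at 2×10^6/mL in phenol-red-free RPMI 1640 with 1% FBS went in the Transwell upper chamber (3-µm pores). Stimuli in the lower chamber included CXCL1 50 nM, WKYMVm 5 µM and ATP/BzATP 50 µM. Cells were used with or without 20 min preincubation with 10 µM CXCR2 antagonist. Incubation at 37 °C lasted 90 min for monocytes and 2 h for THP-1. Lower-well cells were read at 495 nm against a standard curve, in quadruplicate.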
# [3] = tested on: CXCR2; test: Confocal analysis of CXCR2 internalization in neutrophils; format: cell-based, human; settings: LL-37 5 µM or CXCL8 50 nM, 1 h, 37°C; Fig. 8
# Outline: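 Neutrophils came from citrated donor blood by dextran sedimentation and Ficoll gradient. […] Cells were fixed in 2% paraformaldehyde, permeabilised with saponin and blocked with human serum. Anti-CXCR1 or anti-CXCR2 mAb (4°C), then Alexa 488 anti-mouse IgG, DAPI mount, confocal imaging; three independent experiments.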
# [4] = tested on: neutrophils; test: Neutrophil migration, 24-well Transwell; format: cell-based, human; settings: 1 h, 37°C, Fig. 6H
# Outline: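 CFSE-labelled human neutrophils (5 µM, 5 min RT) at 5×10^6/mL in phenol-red-free RPMI 1640 with 1% FBS went in the Transwell upper chamber (3-µm pores). The lower chamber held test peptide (1 or 5 µM) or medium. Some cells were first preincubated 20 min with 10 µM CXCR2 antagonist. After 1 h at 37 °C, migrated cells were read at 495 nm against a standard curve. Quadruplicate; unpaired t-test.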
# [5] = tested on: CD4+ T cells; settings: ref [3], [9], [10]; cited from earlier work
# [6] = tested on: CXCR2 transfected HEK293 cells; test: Secondary necrosis of CXCR2 transfected HEK293 cells; format: cell-based; settings: Supporting information Fig. 4
# [7] = tested on: CXCR2; test: CXCR2 surface expression on monocytes; format: cell-based, human; settings: Supporting information Fig. 2
# [8] = tested on: neutrophils; test: Cross-desensitization of calcium mobilization of neutrophils; format: cell-based, human
# [9] = tested on: neutrophils; settings: ref [13]; cited from earlier work
# [10] = tested on: neutrophils; settings: ref [15], cited from earlier work
substance,measurement,setting,value
"LL-37: ~4.5 kD active α-helical peptide, C-terminal domain of human cathelicidin hCAP18","[Ca2+]i pattern, dose response","[1]; LL-37 1 µM, 2.5 µM, 5 µM, 10 µM, Indo-1, Fig. 3A",a rapid rise followed by a slightly declining plateau region
same,[Ca2+]i duration,"[1]; LL-37, 600s recording time, Fig. 3A",sustained calcium mobilization over the 600s recording time
same,"return of Ca2+ response to baseline, neutrophils","[1]; LL-37, Fig 3A","returns to baseline for THP-1 cells, but not for neutrophils and monocytes"
same,calcium flux response in the absence of extracellular Ca2+,"[1]; PBS without calcium and magnesium, LL-37 5 µM, WKYMVm 5 µM, ATP 5 µM, Fig. 3C",only the WKYMVm peptide is capable of generating a calcium flux response
same,stimulation of migration of monocytes,[2],able to stimulate migration in monocytes
same,CXCR2 translocation (internalization),[3],translocation of CXCR2 but not CXCR1 to the cytoplasmic granules
same,neutrophil migration at 1 µM,[4]; LL-37 1 µM,not at 1 µM
same,neutrophil migration at 5 µM,"[4]; LL-37 5 µM, over background, p<0.05",induced neutrophil migration (over background)
same,migration of CD4+ T cells,[5],"migration of human peripheral monocytes, neutrophils, CD4+ T cells"
same,"generation of secondary necrotic cells, HEK293/CXCR2",[6],generation of secondary necrotic cells
same,CXCR2 down-regulation on monocytes,[7],down-regulate CXCR2
same,cross-desensitization of ATP response by LL-37,"[8]; LL-37 first, then ATP, Supporting information Fig. 3A-B","unable to block calcium mobilization stimulated by LL-37 in neutrophils, and vice versa"
same,"cross-desensitization of response to fMLF by LL-37, CXCL7, CXCL1",[8]; data not shown,do not cross-sensitize fMLF stimulation
same,inhibition of spontaneous neutrophil apoptosis,[9],potent inhibitor of spontaneous neutrophil apoptosis
same,cytotoxicity,[10]; LL-37 10 µM,general cytotoxicity is observed at this dosage
same,toxic effect on freshly isolated neutrophils,[10]; annexin V negative,no toxic effect
